Compounds with a hit are over-represented: about 1.9% of the library has one in this group of screens.
Ins promoter up: MIN6 insulin promoter up-regulation; MIN6 insulin promoter-GFP reporter, high-content imaging; hits give high values; z-score at 5 µM; 0.3% of 190,000 active; AID 1625;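 active = z-score above 3 at 5 µM with at least 500 cells counted in the well; inconclusive = wells under 500 cells, flagged as cytotoxic or low count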
bCat nuc transl: beta-catenin nuclear translocation modulation. HeLa beta-catenin nuclear translocation, immunofluorescence imaging. nuclear translocation activity, % at 5 µM. AID 1665. 0.3% of 190,000 active;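 active = nuclear translocation activity above 50% at 5 µM, with a well cell count of 50 or more; inconclusive = wells under 50 cells across six images, flagged as toxic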;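 also: per-cell ratio of nuclear to cytoplasmic median beta-catenin stain intensity; plate controls were DMSO negative control for no effect and GSK-3 inhibitor IX positive control for full effect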
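test system = HeLa cells, endogenous beta-catenin | dosing = single 5 µM dose plus 0.02–20 µM confirmation series | times = compound treatment 24 h, 37°C, 5% CO2 | technique = beta-catenin immunofluorescence imaging with DAPI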
MT stabilizer: microtubule stabilization, imaging screen; % tubulin-high responders, % at 10 µM; AID 2205; 0.83% of 200,000 active; HeLa tubulin immunostaining HCS, 24 h; share of cells brighter than vehicle mean+2SD;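 active = plate Z-score above 3 for both tubulin-high and condensed-nucleus cell shares, with cell loss under 80%, at 10 µM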;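 also: anti alpha tubulin signal scored within the nucleus-defined area of each cell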
Autophagy HCS: alters autophagy in cells. MEF GFP-LC3 puncta imaging; test concentration mostly 10 µM. calls only at 10 µM (by protocol). 0.98% of 190,000 active. AID 463193;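 active = percentage of spot-positive cells more than 3 SD above its plate mean, without a fluorescence outlier flag or 80% toxicity; inconclusive = no clear call, values can overlap the other calls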;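 also: spot-positive cell cutoff set from DMSO-treated cells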
Active calls of the source: *; i = inactive; u = inconclusive; x = no result shown; + = active, no number.

SMILES	Ins promoter up	bCat nuc transl	MT stabilizer	Autophagy HCS
CCN(CC)C(=O)c1sc2nc(-c3cccs3)cc(-c3ccc(Cl)cc3)c2c1N	2	1	2	+
CC(C)NC(=O)CSc1nc(N)c(-c2ccccc2)c(=O)[nH]1	x	0	4	i
N#C/C(=C\N1CCN(Cc2ccc3c(c2)OCO3)CC1)c1nc2ccccc2s1	x	-5	6	+
CCOC(=O)C1CCN(c2nc3ccccc3nc2C(C#N)C(=O)OC(C)C)CC1 (stereo not drawn)	-0.31	-1	4	+
COc1ccc(CN(C(C)=O)c2cccc(C)c2C)cc1	0.42	10	43*	i
On1nnc2ccc3ccccc3c21	-0.22	-3	4	i
O=C(CCc1nc(-c2ccccc2F)no1)Nc1ccc(Oc2ccccc2)cc1	-1.2	-2	24*	i
Cc1ccc2cc(CN(Cc3ccco3)C(=O)c3cccs3)c(=O)[nH]c2c1	-0.05	x	34*	i
COc1ccc(CNC(=O)CN2C(=O)C3C4C=CC(C4)C3C2=O)cc1 (stereo not drawn)	-0.09	x	3	+
N#CC1=C(N)Oc2ccc3ccccc3c2C1c1cccnc1 (stereo not drawn)	-0.33	-2	16*	i
CC(NC(=O)c1cccc(Cn2cc([N+](=O)[O-])cn2)c1)c1ccc(C(C)(C)C)cc1 (stereo not drawn)	x	x	46*	i
NNC(=O)c1nn(-c2ccc(Cl)cc2)cc1O	-0.37	-2	x	x
COC(=O)c1sc2ccccc2c1-n1cccc1C(=O)C(=O)Nc1ccc(F)cc1	5.4*	0	3	i
CCCn1c2c(c(O)c(C(=O)Nc3ccccc3)c1=O)CCCC2	-0.98	-4	2	i
CC1Cc2ccccc2N1C(=O)CNCCCN(C)C (stereo not drawn)	0.77	-4	1	i
CCSc1ncnc2sc(C)c(C)c12	0.75	5	5	+
COc1cc(/C=N/NC(=O)c2csc3c2CCCC3)cc(OC)c1O	-0.13	-2	3	i
COc1cccc(OCCNC(=O)Nc2cc(F)c(F)cc2Cl)c1	-0.37	-4	3	i
Cc1ccc(/C=N/NC(=O)CCCOc2ccc(Cl)cc2Cl)cc1	-0.51	115*	15	i
NC(=O)N/N=C/c1ccc(-c2ccc([N+](=O)[O-])cc2)o1	x	4	x	x
O=C1CC(c2ccccc2)CC2=C1CN(C1CCCCC1)CN2 (stereo not drawn)	-0.4	-4	51*	i
COc1ccc(C(=O)N2CCN(c3cccc(Cl)c3)CC2)cc1	-0.62	-2	2	i
Cc1cc(C(F)(F)F)nn1CC(=O)NNC(=S)Nc1cccc(Cl)c1	0.11	0	3	i
CCCCN1CC(O)=C(c2nc(-c3ccc(Cl)cc3)cs2)C1=N	-0.88	x	2	+
Cc1ccccc1NC(=O)c1c(C)nn(-c2ccccc2)c1Cl	0.03	-2	3	i
SMILES	Ins promoter up	bCat nuc transl	MT stabilizer	Autophagy HCS
COC(=O)C(Cc1ccccc1)P(=O)(c1ccccc1)c1ccccc1 (stereo not drawn)	0.54	-4	3	i
Cc1nn(-c2ccccc2C(=O)O)c(=O)c2ccccc12	0.21	2	2	i
COc1ccc(-c2cnnc(N/N=C/c3ccc(O)c(OC)c3)n2)cc1	-0.5	12	4	i
CS(=O)(=O)c1nc(-c2cccs2)cc(C(F)(F)F)n1	0.54	-2	1	+
Cn1cccc1/C=C1\SC(=Nc2ccc(O)cc2)NC1=O	-0.24	83*	x	x
CC(=O)Nc1ccc(C(=O)NNC(=O)Cc2ccccc2)cc1	-0.29	-2	1	i
CCCCN(CCCC)Cc1ccc(C(=O)NNC(=O)Nc2ccc(F)cc2)o1	-0.43	1	2	i
CCc1cccc(C)c1NC(=O)CNCc1ccccc1	0.93	-4	4	i
CC(=O)Nc1ccc(S(=O)(=O)Nc2c(C)nn(-c3ccccc3)c2C)cc1	-0.28	-4	4	i
O=C(Cc1ccccc1)N1CCN=C1SCc1cccc([N+](=O)[O-])c1	-2	4	3	i
Cc1ccc(-c2cc(C(=O)N/N=C/c3c[nH]c4ccccc34)[nH]n2)cc1	1.3	12	17*	i
CC(C)n1cc(/C(N)=N/O)c(=O)n(Cc2ccccc2)c1=O	0.99	-1	x	x
COc1cccc(NC(=O)CN(C)C(C)C(=O)Nc2cc([N+](=O)[O-])ccc2Cl)c1 (stereo not drawn)	0.1	0	7	i
COc1cc(S(=O)(=O)Nc2cc(C)cc(C)c2)ccc1F	0.6	x	12*	i
CCn1cc(C(=O)NCCN(C)CCc2ccccc2)c(=O)c2cc(S(=O)(=O)N(C)C)ccc21	3.9*	-2	2	i
Cc1cc(NC(=S)N(Cc2ccc(Br)cc2)Cc2ccc(C(=O)O)cc2)ccc1Cl	3.8*	4	3	i
Cc1ccc2c(CN3CCN(S(=O)(=O)/C=C/c4ccccc4)CC3)cc(=O)oc2c1	-0.31	0	1	i
Cc1c2c(n3c(nc4ccccc43)c1C#N)N(Cc1cccnc1)CC2	x	x	4	i
O=C1Nc2ccccc2N(O)N1c1ccc(Cl)cc1	-0.03	1	4	i
O=C(NCc1cn2ccccc2n1)c1ccco1	3.7*	-2	9	i
O=C(NC1CCN(Cc2ccccc2)CC1)c1ccc(S(=O)(=O)NCc2ccco2)cc1	-0.54	2	3	+
Cc1ccc(CSc2nnc3ccc(-c4ccncc4)nn23)cc1	-0.92	1	2	i
CCCCCCCCCCCC(=O)NC1CCS(=O)(=O)C1 (stereo not drawn)	0.15	0	7	i
CCc1sc2nc(SCC(=O)Nc3cc(C)on3)n(-c3cccc(OC)c3)c(=O)c2c1C	0.17	0	6	+
O=C(C1CCN(S(=O)(=O)c2ccccc2[N+](=O)[O-])CC1)N1CCOCC1	0.11	0	3	i
SMILES	Ins promoter up	bCat nuc transl	MT stabilizer	Autophagy HCS
OCCNc1c2ccccc2nc2c(F)c(F)c(F)c(F)c12	0.51	56*	2	i
CCOC(=O)c1oc2ccc(S(=O)(=O)n3nc(-c4ccccc4)cc3N)cc2c1C	-8.5	-6	1	i
CCCN(Cc1cc2cc(OC)ccc2[nH]c1=O)C(=O)c1ccncc1	0.33	0	13*	i
COc1ccc(NC(=O)CCC(=O)c2cccs2)cc1S(=O)(=O)Nc1ccc(Cl)cc1	-0.32	20	17*	i
CCCOc1c(OC)cccc1C1CC(=O)Nc2cc3c(cc21)OCO3 (stereo not drawn)	0.11	-1	37*	i
Cc1ccc(S(=O)(=O)N2CCN(CC(=O)N/N=C\c3ccc(Cl)c([N+](=O)[O-])c3)CC2)cc1	-0.8	0	4	i
CCOc1ccccc1NC(=O)c1ccc(Cl)c(NC(=O)CC(c2ccccc2)c2ccccc2)c1	-0.4	-2	3	i
COc1ccccc1NC(=S)NC(NC(=O)CC(C)C)C(Cl)(Cl)Cl (stereo not drawn)	0.53	0	2	i
Oc1c(C=NCc2ccc(F)cc2)[nH]c2ccc(Br)c(Cl)c12	x	8	1	+
COc1cc(C2=NOC(C(=O)NCc3ccc(F)cc3)C2)cc(OC)c1OC (stereo not drawn)	-0.34	73*	24*	+

Screening data from PubChem.
